Drawing on ChEMBL document CHEMBL1129569, “Synthesis and anticonvulsant activities of N-Benzyl-2-acetamidopropionamide derivatives” (J Med Chem, 1996), this text covers TD50, ED50 and selectivity ratio for 24 molecules.

Data set [1] can be described thus: (§1) Neurotoxic toxicity was evaluated by rotarod test after intraperitoneal administration. Particulars: mouse, in vivo, ip. Type of data set: organism-based. The method in brief:
(§2)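 Mice, ip, in 0.5% methylcellulose suspension. Impairment was defined as failure to stay balanced for 1 min on a 1 in. knurled rod turning at 6 rpm, in each of three successive trials.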

The test system of data set [2] is Mus musculus. In words: Effective dose against maximal electroshock seizure in mice after intraperitoneal administration. It counts as functional. The procedure, abridged:
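Mice, ip; compounds suspended in 0.5% (w/v) methylcellulose in water, 0.01 mL/g body weight. Butacaine-containing saline electrolyte was dropped on the eyes, then corneal electrodes delivered 60-cycle AC, 50 mA, 0.2 s. The endpoint was abolition of hindlimb tonic extension.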
For orientation: In the maximal electroshock model the usual endpoint is tonic extension of the hind limbs.

The nature of data set [3]: Protective index between TD50/MES ED50 when administered intraperitoneally to mouse. It counts as ADME, organism-based. The conditions noted are these: in vivo, ip, read-out: PI.
A short description of data set [4]: Neurotoxic toxicity in mice was evaluated by rotarod test after intraperitoneal administration. It counts as organism-based. Particulars: mouse, in vivo, ip. The procedure, abridged:
as §2
In general terms: Falling from the rotarod earlier than controls is read as motor impairment.

Data set [5] is described as follows: Protective index between TD50/MES ED50 when administered orally to rat. It counts as ADME, organism-based. Particulars: in vivo, po, read-out: PI. The procedure, abridged:
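Rats, oral. PI = TD50 (ataxia, gait and placing-response assessment) / MES ED50 (150 mA, 0.2 s corneal shock), with both taken at the time of peak effect.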

A short description of data set [6]: Protective index between TD50/MES ED50 when administered intraperitoneally to mice. Particulars: mouse, in vivo, ip; read-out: PI. Type of data set: ADME, organism-based.
Data set [7] is described as follows: Neurotoxic toxicity against Rat was evaluated by rotarod test afte oral administration. Type of data set: organism-based. The conditions noted are these: in vivo.
The subject of a further data set is Rattus norvegicus. Put plainly: Effective dose against maximal electroshock seizure in rat after oral administration. Type of data set: functional. The method in brief:
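Male Sprague Dawley rats dosed orally with a suspension in 0.5% (w/v) methylcellulose in water. After anaesthetic electrolyte eye drops, corneal 60-cycle AC was applied at 150 mA for 0.2 s. Protection meant abolition of hindlimb tonic extensor.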

A short description of data set [8]: Neurotoxic toxicity was evaluated by rotarod test after intraperitoneal administration determined from horizontal screen test. It counts as organism-based. The conditions noted are these: mouse, in vivo, ip.
For data set [9], the system named is Mus musculus. The data set is described as §1. The conditions noted are these: in vivo, ip. It counts as organism-based. The procedure, abridged: as §2
The nature of data set [10]: Neurotoxic toxicity against Rat was evaluated by rotarod test afte oral administration <250. The conditions noted are these: in vivo. It counts as organism-based.
Where [11] appears, read: Mus musculus, ip, read-out: ED50.

Broadly, the TD50 is the 50% point of the dose-response relation for the toxic effect studied. A low value points to greater toxicity. By ED50 is commonly meant the dose that gives a 50% effect, or the effect in half of the subjects.

Each structure is given as a SMILES string. “And” between values parts separate entries of the source, which are not always exact repeats. Equal entries are not always repeated.

In the case of `CCNCC(NC(C)=O)C(=O)NCc1ccccc1` (centres undefined), the TD50 in [1] was found to be 100 mg/kg. Besides, the ED50 with Mus musculus [2] (setting [11]) was > 100 mg/kg.
Consider `CC(=O)N[C@H](CO)C(=O)NCc1ccccc1`, for which the selectivity ratio in data set [3] was > 9.4. For the same molecule, the ED50 with Mus musculus [2] (setting [11]) was determined as 53 mg/kg. Besides, the TD50 in data set [4] is > 500 mg/kg.
On to `CC(=O)NC(NO)C(=O)NCc1ccccc1` (centres undefined), for which the ED50 in the data set on Mus musculus [2] (setting [11]) came out at 100 mg/kg.
As for `COC[C@@H](NC(C)=O)C(=O)NCc1cccc(F)c1`, the values for the selectivity ratio in data set [5] and in [6] were > 58 and 6.7, respectively. Also, the TD50 in data set [1] was 46 mg/kg; in data set [7], > 400 mg/kg. For the same molecule, the ED50 in the data set on Mus musculus [2] (setting [11]) and with Rattus norvegicus was 6.9 mg/kg each time.
`CC(=O)NC(CI)C(=O)NCc1ccccc1` (centres undefined): in data set [1], the TD50 was found to be 300 mg/kg.
For the molecule `CON(C)C(NC(C)=O)C(=O)NCc1ccccc1` (centres undefined), the selectivity ratio in data set [6] was 7.6. Further, in the data set with Mus musculus [2] (setting [11]), the ED50 was determined as 6.7 mg/kg. Also, the TD50 in data set [8] stood at 51 mg/kg.
Take `CC(=O)NC(C)C(=O)NCc1ccccc1` (centres undefined): the selectivity ratio in data set [5] was > 21; in data set [6], 5.9. This molecule had an ED50 in the data set on Rattus norvegicus of 48 mg/kg.
Regarding `CNCC(NC(C)=O)C(=O)NCc1ccccc1` (centres undefined), the TD50 in the data set with Mus musculus [9] is < 300 mg/kg and > 100 mg/kg. Moreover, in the data set on Mus musculus [2], the ED50 was <300 mg/kg and >100 mg/kg.
With `CC(=O)NC(CN)C(=O)NCc1ccccc1` (centres undefined), in [1], the TD50 is > 100 mg/kg. Moreover, the ED50 with Mus musculus [2] (setting [11]) is > 100 mg/kg.
With `CCOCC(NC(C)=O)C(=O)NCc1ccccc1` (centres undefined), the values for the selectivity ratio in [5] and in data set [3] were > 26 and 4.6, respectively. Moreover, the TD50 in [1] was found to be 78 mg/kg. Moreover, the ED50 in the data set on Rattus norvegicus came out at 19 mg/kg.
In the case of `CC(=O)NC(CBr)C(=O)NCc1ccccc1` (centres undefined), the TD50 in the data set on Mus musculus [9] was > 100 mg/kg and < 300 mg/kg.
For the molecule `CC(=O)NC(CO)C(=O)NCc1ccccc1` (centres undefined), the ED50 in the data set with Mus musculus [2] is >100 mg/kg and <300 mg/kg. Moreover, the TD50 in data set [8] was < 300 mg/kg.
Regarding `CC(=O)NC(CN1CCOCC1)C(=O)NCc1ccccc1` (centres undefined), in data set [1], the TD50 is > 300 mg/kg. In addition, in the data set on Mus musculus [2], the ED50 is <300 mg/kg and >100 mg/kg.
Turning to `CC(=O)NC(CCl)C(=O)NCc1ccccc1` (centres undefined), the TD50 in the data set on Mus musculus [9] is < 300 mg/kg and > 100 mg/kg. Moreover, the ED50 in the data set with Mus musculus [2] (setting [11]) turned out to be 100 mg/kg.
Take `COC[C@H](NC(C)=O)C(=O)NCc1ccccc1`: the TD50 is > 30 mg/kg in data set [7] and > 300 mg/kg in data set [4]. Moreover, the ED50 was >100 mg/kg and <300 mg/kg in the data set on Mus musculus [2]; > 30 mg/kg in the data set with Rattus norvegicus.
In the case of `CONC(NC(C)=O)C(=O)NCc1ccccc1` (centres undefined), the selectivity ratio in data set [6] is 7.4. Besides, the ED50 in the data set with Mus musculus [2] (setting [11]) worked out at 6.2 mg/kg.
Consider `CC(=O)NC(CN(C)C)C(=O)NCc1ccccc1` (centres undefined), for which, in data set [1], the TD50 was > 300 mg/kg.
On to `CSCC(NC(C)=O)C(=O)NCc1ccccc1` (centres undefined), for which the TD50 with Mus musculus [9] is < 300 mg/kg and > 100 mg/kg.
In the case of `COC[C@@H](NC(C)=O)C(=O)NCc1ccc(F)cc1`, the selectivity ratio in data set [6] was found to be 6.7. In addition, the TD50 in data set [7] is < 250 mg/kg; in [10], > 125 mg/kg. Also, the 50% effective dose (ED50) with Mus musculus [2] (setting [11]) amounted to 4.2 mg/kg; with Rattus norvegicus, 2.6 mg/kg.
For the molecule `CC(=O)N[C@@H](C)C(=O)NCc1ccccc1`, in data set [6], the selectivity ratio was 1.5.
As for `CC(=O)N[C@H](C)C(=O)NCc1ccccc1`, the selectivity ratio in data set [5] was > 36; in data set [6], 3.9. The values for the median effective dose (ED50) in the data set on Mus musculus [2] (setting [11]) and in the data set with Rattus norvegicus were 55 mg/kg and 28 mg/kg, respectively.
Consider `COC[C@@H](NC(C)=O)C(=O)NCc1ccccc1` [LACOSAMIDE], for which the TD50 in data set [7] was > 500 mg/kg.
`O=C1NC(=O)C(c2ccccc2)(c2ccccc2)N1` [PHENYTOIN]: the selectivity ratio in [5] is > 22; in [3] it was 6.6. Besides, the results for the median effective dose (ED50) in the data set on Mus musculus [2] (setting [11]) and with Rattus norvegicus were 6.5 mg/kg and 23 mg/kg, respectively.
On to `CCCC(CCC)C(=O)O` [VALPROIC ACID], for which the values for the median effective dose (ED50) in the data set with Mus musculus [2] (setting [11]) and in the data set with Rattus norvegicus were 290 mg/kg and 400 mg/kg, respectively.
